Consider 17 molecules from ChEMBL document CHEMBL1128315, “1-(Fluorobenzyl)-4-amino-1H-1,2,3-triazolo[4,5-c]pyridines: synthesis and anticonvulsant activity” (1995).

For experiment [1], the system named is Rattus norvegicus. Briefly: Anticonvulsant activity against maximal electroshock-induced seizures in Wistar rats following i.p. administration. Format: functional. The conditions noted are these: ip. Put shortly:
(§1)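 Male Charles River Wistar rats; maximal electroshock seizure test. Compounds given as solutions or fine dispersions in water or 0.5% methyl cellulose, micronized if not fully soluble. ED50 is the dose protecting 50% against hind limb extension, calculated by Miller–Tainter. Values with a standard error used four doses, at least 12 rats each. Values without one used three doses, six rats each.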

Experiment [2] concerns Rattus norvegicus. Kind of experiment: Anticonvulsant activity against maximal electroshock-induced seizures in Wistar rats following p.o. administration. It counts as functional. The conditions noted are these: po. Summed up: as §1

The structures appear in SMILES notation.

In the experiment on Rattus norvegicus [1], `CNc1nccc2c1nnn2Cc1ccccc1C(F)(F)F.Cl` showed an ED50 greater than 25 mg/kg. In the case of `CNc1nccc2c1nnn2Cc1ccc(F)cc1.Cl`, the ED50 in the experiment with Rattus norvegicus [1] was 17 mg/kg. Regarding `Cl.Nc1nccc2c1nnn2Cc1ccccc1`, the 50% effective dose (ED50) in the experiment on Rattus norvegicus [1] was 8.7 mg/kg; with Rattus norvegicus [2], 20 mg/kg. For the molecule `CCN(C)c1nccc2c1nnn2Cc1ccccc1F.Cl`, in the experiment on Rattus norvegicus [1], the ED50 was greater than 25 mg/kg. On to `CC(C)Nc1nccc2c1nnn2Cc1ccccc1F.Cl`, for which the ED50 is 14.2 mg/kg in the experiment on Rattus norvegicus [1] and greater than 25 mg/kg with Rattus norvegicus [2]. In turn, `Cl.Fc1ccccc1Cn1nnc2c(NCC3CC3)nccc21` displayed a median effective dose (ED50) in the experiment on Rattus norvegicus [1] of 40 mg/kg. On to `CNc1nccc2c1nnn2Cc1cc(F)ccc1F.Cl`, for which the ED50 with Rattus norvegicus [1] is 5 mg/kg. On to `Cl.Nc1nccc2c1nnn2Cc1ccccc1F`, for which the ED50 with Rattus norvegicus [1] amounted to 28.4 mg/kg; in the experiment with Rattus norvegicus [2] it was 11.5 mg/kg.

Take `CNc1nccc2c1nnn2Cc1ccccc1.Cl`: the ED50 in the experiment with Rattus norvegicus [1] is 6.3 mg/kg; in the experiment on Rattus norvegicus [2], 10 mg/kg. The matching figures for `CCNc1nccc2c1nnn2Cc1ccccc1F.Cl`: 8 mg/kg and 10 mg/kg.

`CCCNc1nccc2c1nnn2Cc1ccccc1F.Cl`: the ED50 was 14.4 mg/kg in the experiment with Rattus norvegicus [1] and greater than 25 mg/kg in the experiment with Rattus norvegicus [2]. As to `Cl.Fc1ccccc1Cn1nnc2c(NC3CC3)nccc21`, the 50% effect level with Rattus norvegicus [1] (ED50) was put at a dose of 5.6 mg/kg. Same read-out and setting: with `CNc1nccc2c1nnn2Cc1cccc(F)c1.Cl` the figure was 10 mg/kg.

As to `CNc1nccc2c1nnn2Cc1ccccc1F.Cl`, the ED50 in the experiment with Rattus norvegicus [1] and in the experiment on Rattus norvegicus [2] was 4.6 mg/kg each time. `Cl.Nc1nccc2c1nnn2Cc1cc(F)ccc1F`: in the experiment on Rattus norvegicus [1], the ED50 amounted to 18 mg/kg. With `CNc1ncnc2c1ncn2Cc1ccccc1F` [BW-A78U], the figures for the ED50 with Rattus norvegicus [1] and with Rattus norvegicus [2] were 1.7 mg/kg and 2.5 mg/kg, respectively. On to `O=C1NC(=O)C(c2ccccc2)(c2ccccc2)N1` [PHENYTOIN], for which the ED50 in the experiment with Rattus norvegicus [1] amounted to 10 mg/kg; in the experiment with Rattus norvegicus [2], 20 mg/kg.
